Among the data in ChEMBL document CHEMBL1133602, “A study of the relationship between biological activity and prolyl amide isomer geometry in oxytocin using 5-tert-butylproline to augment the Cys(6)-Pro(7) amide cis-isomer population” (J Med Chem, 2000) are Ki, EC50 and Activity values, retold here.

SMILES strings stand for the structures. Numbered stars: 1 amine (or outer) side, 2 acyl side, 3 side chain; on linkers, the order of the positions; unused ones are H or OH. Bridge positions count the residues as written; N and C are the ends. Square brackets hold non-standard residues; d marks the D form. Peptide text beside a SMILES is read from it. X3 = CC(C)(C)[C@H]1CC[C@@H](C(=O)[*:2])N1[*:1]; X1 = CC(C)(C)C1CC[C@@H](C(=O)[*:2])N1[*:1]; Mpa = O=C(O)CCS

One assay has as its target T1, Oxytocin receptor (Rattus norvegicus, UniProt P70536).
T1 sequence (P70536 whole entry): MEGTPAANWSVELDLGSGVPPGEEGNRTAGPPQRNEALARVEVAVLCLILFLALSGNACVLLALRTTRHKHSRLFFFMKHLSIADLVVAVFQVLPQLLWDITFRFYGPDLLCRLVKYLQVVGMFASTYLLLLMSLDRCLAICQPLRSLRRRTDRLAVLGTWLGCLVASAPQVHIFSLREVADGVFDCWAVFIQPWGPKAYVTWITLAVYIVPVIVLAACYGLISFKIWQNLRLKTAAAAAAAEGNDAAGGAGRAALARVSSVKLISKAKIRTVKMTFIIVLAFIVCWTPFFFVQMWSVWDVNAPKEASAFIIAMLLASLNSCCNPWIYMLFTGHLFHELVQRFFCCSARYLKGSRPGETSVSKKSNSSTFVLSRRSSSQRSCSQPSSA
Put plainly: Binding affinity against oxytocin receptor. The essentials:
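Crude rat uterine membrane fraction incubated with [3H]oxytocin (2 nM) plus peptide at 0.1-10000 nM, 30 min at 35 °C. Buffer was 50 mM HEPES pH 7.6 with 10 mM MnCl2 and 1 mg/mL bovine serum albumin. Bound and free separated by rapid filtration.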

For assay [1], the species on record is Rattus norvegicus. Put plainly: Effective concentration in rat in the absence of Magnesium. The class given is functional, organism-based. The gist of the method:
(§1)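 Isolated uterus from estrogen-primed rats (24-48 h) in Munsick solution, either without magnesium or with 1 mM Mg2+. Antagonist added 1 min before a standard oxytocin dose. EC50 is the concentration that cuts the response to a 2x agonist dose down to that of dose x; pA2 is its negative log. Uteri from 3-5 rats.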

The species entered for assay [2] is Rattus norvegicus. Put plainly: Effective concentration in rat in the presence of 1 mM of Magnesium. The class given is functional, organism-based. The gist of the method:
as §1

For assay [3], the species on record is Rattus norvegicus. Put plainly: In Vitro evaluation for the uterotonic activity in rat in the absence of Magnesium. The class given is functional. The gist of the method:
(§2)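 Isolated uterus from rats estrogenized 24-48 h beforehand, in Munsick solution without magnesium or with 1 mM Mg2+, oxytocin as standard. Single doses given in random order with bath changed after each response and at least 5 min between doses; cumulative doubling doses given at 1-min intervals. IU/mg from threshold doses against standard, EC50 from the curves. Uteri from 3-5 rats.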

For assay [4], the species on record is Rattus norvegicus. Put plainly: Compound was evaluated for the pressor activity in rat. The assay is classed as functional. The gist of the method:
(§3)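 Male rats (220-260 g) under urethane, pretreated with phenoxybenzamine in two doses. Femoral vein cannulated for dosing and carotid artery for blood pressure. After about 30 min stabilization, i.v. bolus doses of standard or analogue given in random order. Standard curve spanned 2 × 10-5 - 2 × 10-4 mg/kg. Activity set against the standard, 3-4 animals per analogue.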

The species named for assay [5] is Rattus norvegicus. Put plainly: In Vitro evaluation for the uterotonic activity in rat in the presence of 1 mM of Magnesium. The class given is functional. The gist of the method: as §2
The species entered for assay [6] is Rattus norvegicus. Put plainly: Compound was evaluated for the pressor activity. The assay is classed as functional. The gist of the method:
as §3

As usually defined, the Ki is the equilibrium dissociation constant of an inhibitor or competing ligand from its target. A word on the EC50: it is the concentration needed to bring the measured effect to its halfway point. At Oxytocin receptor, `CC[C@H](C)[C@@H]1NC(=O)[C@H](Cc2ccc(O)cc2)NC(=O)[C@@H](N)CSSC[C@@H](C(=O)N2[C@H](C(=O)N[C@@H](CC(C)C)C(=O)NCC(N)=O)CC[C@@H]2C(C)(C)C)NC(=O)[C@H](CC(N)=O)NC(=O)[C@H](CCC(N)=O)NC1=O` (H-CYIQNC[X3]LG-NH2; disulfide 1-6) [listing 1 of 2 here] yielded a Ki of 1430 nM. Also, the figures for the EC50 in the assay filed under Rattus norvegicus [1] and in the assay listed under Rattus norvegicus [2] were 150 nM and 450 nM, respectively.
Regarding `CC[C@H](C)[C@@H]1NC(=O)[C@H](Cc2ccc(O)cc2)NC(=O)[C@@H](N)CSSC[C@@H](C(=O)N2[C@H](C(=O)N[C@@H](CC(C)C)C(=O)NCC(N)=O)CC[C@@H]2C(C)(C)C)NC(=O)[C@H](CC(N)=O)NC(=O)[C@H](CCC(N)=O)NC1=O` (H-CYIQNC[X3]LG-NH2; disulfide 1-6) [listing 2 of 2 here], the Activity in the assay filed under Rattus norvegicus [3] is 1.8 IU mg-1; in the assay listed under Rattus norvegicus [4] it was 0 IU/mg; in the assay listed under Rattus norvegicus [5] it was 0.5 IU mg-1.
Regarding `CC[C@H](C)[C@@H]1NC(=O)[C@H](Cc2ccc(O)cc2)NC(=O)CCSSC[C@@H](C(=O)N2C(C(C)(C)C)CC[C@H]2C(=O)N[C@@H](CC(C)C)C(=O)NCC(N)=O)NC(=O)[C@H](CC(N)=O)NC(=O)[C@H](CCC(N)=O)NC1=O` (stereo partly specified) ([Mpa]YIQNC[X1]LG-NH2; disulfide 1-6), the Activity in the assay listed under Rattus norvegicus [3] worked out at 6.1 IU mg-1; in the assay filed under Rattus norvegicus [4] it was 0 IU/mg; in the assay filed under Rattus norvegicus [5], 3 IU mg-1. Also, the affinity at Oxytocin receptor corresponds to a Ki of 240 nM. For the same compound, the figures for the EC50 in the assay listed under Rattus norvegicus [1] and in the assay filed under Rattus norvegicus [2] were 50 nM and 75 nM, respectively.
In the case of `CC[C@H](C)[C@@H]1NC(=O)[C@H](Cc2ccc(O)cc2)NC(=O)CCSSC[C@@H](C(=O)N2CCC[C@H]2C(=O)N[C@@H](CC(C)C)C(=O)NCC(N)=O)NC(=O)[C@H](CC(N)=O)NC(=O)[C@H](CCC(N)=O)NC1=O` [DEMOXYTOCIN], the Activity in the assay listed under Rattus norvegicus [3] turned out to be 837 IU mg-1; in the assay listed under Rattus norvegicus [5], 760 IU mg-1; in the assay listed under Rattus norvegicus [6], 1.5 IU/mg. The compound also registered a Ki on Oxytocin receptor of 3.2 nM.
Turning to `CC[C@H](C)[C@@H]1NC(=O)[C@H](Cc2ccc(O)cc2)NC(=O)[C@@H](N)CSSC[C@@H](C(=O)N2CCC[C@H]2C(=O)N[C@@H](CC(C)C)C(=O)NCC(N)=O)NC(=O)[C@H](CC(N)=O)NC(=O)[C@H](CCC(N)=O)NC1=O` [OXYTOCIN], the Activity in the assay filed under Rattus norvegicus [3] is 450 IU mg-1; in the assay filed under Rattus norvegicus [4], 5 IU/mg; in the assay filed under Rattus norvegicus [5], 450 IU mg-1. Also, the figures for the EC50 in the assay listed under Rattus norvegicus [1] and in the assay listed under Rattus norvegicus [2] were 0.6 nM and 0.5 nM, respectively.
